Assay results: ChEMBL document CHEMBL1137638, “TEM-158 (CMT-9), a new member of the CMT-type extended-spectrum beta-lactamases” (Antimicrob Agents Chemother, 2007)
Calls of active or inactive are those of the source. No cut-off for these calls is given here.

How the values were obtained:
Escherichia coli [1] = experiment: Antibacterial activity against Escherichia coli BER1 producing beta-lactamase TEM-158; format: functional, organism-based
Escherichia coli [2] = experiment: Antibacterial activity against Escherichia coli BER1 producing TEM-158 by microdilution method; format: functional, organism-based
Escherichia coli [3] = experiment: Activity of Escherichia coli DH5alpha beta-lactamase TEM-12 by microacidimetric method
Summary of the method: (§1)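 Each beta-lactamase was purified to homogeneity. Kinetic constants (kcat, Km) for beta-lactam substrates, including penicillins, were determined by computerized microacidimetry.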

Escherichia coli [4] = experiment: Ratio of Kcat to Km for Escherichia coli DH5alpha beta-lactamase TEM-12; set-up: unit not given here; summary of the method: as §1
Escherichia coli [5] = experiment: Activity of Escherichia coli CF0042 beta-lactamase TEM-35 by microacidimetric method; summary of the method: as §1
Escherichia coli [6] = experiment: Ratio of Kcat/Km for Escherichia coli DH5alpha beta-lactamase TEM-12 to Kcat/Km for Escherichia coli DH5alpha beta-lactamase TEM-158; summary of the method: as §1
Escherichia coli [7] = experiment: Ratio of Kcat to Km for Escherichia coli CF0042 beta-lactamase TEM-35; set-up: unit not given here; summary of the method: as §1
Escherichia coli [8] = experiment: Ratio of Kcat/Km for Escherichia coli DH5alpha beta-lactamase TEM-35 to Kcat/Km for Escherichia coli DH5alpha beta-lactamase TEM-158; summary of the method: as §1
Escherichia coli [9] = experiment: Ratio of Kcat/Km for Escherichia coli DH5alpha beta-lactamase TEM-1 to Kcat/Km for Escherichia coli DH5alpha beta-lactamase TEM-158; summary of the method: as §1
[10] = system: Escherichia coli str. K-12 substr. DH10B

| SMILES | Activity (Escherichia coli [1]) | Activity (Escherichia coli [2]) | Km (Escherichia coli [3]) [µM] | kcat (Escherichia coli [3]) [s⁻¹] | kcat/Km (Escherichia coli [4]) | kcat (Escherichia coli [5]) [s⁻¹] | Ratio (Escherichia coli [6]) | Km (Escherichia coli [5]) [µM] | kcat/Km (Escherichia coli [7]) | Ratio (Escherichia coli [8]) | Ratio (Escherichia coli [9]) | kcat [10] [s⁻¹] |
| --- | --- | --- | --- | --- | --- | --- | --- | --- | --- | --- | --- | --- |
| C[C@H]1[C@H](NC(=O)/C(=N\OC(C)(C)C(=O)O)c2csc(N)n2)C(=O)N1S(=O)(=O)O | inactive | inactive | 247 | 2 | 0.008 | < 0.1 | 4 |  |  |  |  |  |
| C[C@@H](O)[C@H]1C(=O)N2C(C(=O)O)=C(SCCNC=N)C[C@H]12 | inactive | inactive |  |  |  |  | 4 |  |  |  |  |  |
| CC1(C)S[C@@H]2[C@H](NC(=O)[C@H](N)c3ccc(O)cc3)C(=O)N2[C@H]1C(=O)O | inactive | inactive | 7.5 | 60 | 8 | 900 | 4 | 245 | 8.5 | 8 | 8 |  |
| CC(C)(O/N=C(\C(=O)N[C@@H]1C(=O)N2C(C(=O)[O-])=C(C[n+]3ccccc3)CS[C@H]12)c1csc(N)n1)C(=O)O | inactive | inactive | 254 | 11.1 | 0.04 | < 0.1 | 4 |  |  |  |  | 16 |
| CO/N=C(\C(=O)N[C@@H]1C(=O)N2C(C(=O)O)=C(COC(C)=O)CS[C@H]12)c1csc(N)n1 | inactive | inactive | 320 | 10.6 | 0.03 | < 0.1 | 4 |  |  |  |  |  |
| CC(=O)OCC1=C(C(=O)O)N2C(=O)[C@@H](NC(=O)Cc3cccs3)[C@H]2SC1 | inactive | inactive | 327 | 46 | 0.02 | 52 | 4 | 1200 | 0.04 |  |  |  |
| CO[C@@]1(NC(=O)Cc2cccs2)C(=O)N2C(C(=O)O)=C(COC(N)=O)CS[C@@H]21 | inactive | inactive |  |  |  |  | 4 |  |  |  |  |  |
| CC1(C)S[C@@H]2[C@H](NC(=O)Cc3ccccc3)C(=O)N2[C@H]1C(=O)O |  |  | 7 | 80 | 11 | 1050 | 8 | 140 | 7.5 | 8 | 8 |  |
| CCN1CCN(C(=O)N[C@@H](C(=O)N[C@@H]2C(=O)N3[C@@H]2SC(C)(C)[C@@H]3C(=O)O)c2ccccc2)C(=O)C1=O | inactive | inactive | 15 | 89 | 6 | 945 | 8 | 320 | 2.9 | 8 | 8 |  |
| CO/N=C(\C(=O)N[C@@H]1C(=O)N2C(C(=O)[O-])=C(C[N+]3(C)CCCC3)CS[C@H]12)c1csc(N)n1 | inactive | inactive |  |  |  |  | 4 |  |  |  |  |  |
| CO/N=C(\C(=O)N[C@@H]1C(=O)N2C(C(=O)O)=C(COC(N)=O)CS[C@H]12)c1ccco1 | inactive | inactive |  |  |  |  | 4 |  |  |  |  |  |
| CC1(C)S[C@@H]2[C@H](NC(=O)[C@H](C(=O)O)c3ccsc3)C(=O)N2[C@H]1C(=O)O | inactive | inactive | 12 | 19 | 1.6 | 125 | 8 | 320 | 0.4 | 8 | 8 |  |
